Assay results reported in ChEMBL document CHEMBL4004783, “Penicisulfuranols A-F, Alkaloids from the Mangrove Endophytic Fungus Penicillium janthinellum HDN13-309” (J Nat Prod, 2017).
Counter-ions that a name gives are not always drawn.

Assays:
HeLa = experiment: Cytotoxicity against human HeLa cells assessed as reduction in cell viability by SRB assay; format: functional, cell-based
How it was run: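 HeLa human cervical carcinoma cells; cell growth read by sulforhodamine B (SRB) method; IC50 values reported.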

HL-60 = experiment: Cytotoxicity against human HL60 cells assessed as reduction in cell viability by MTT assay; format: functional, cell-based
How it was run: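 HL-60 human promyelocytic leukemia cells; viability read by MTT method; IC50 values reported.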

Row | SMILES | IC50 (HeLa) | IC50 (HL-60)
1 | COc1ccc2c(c1OC)O[C@]1(C(=O)N3O[C@H]4[C@H](O)C=C[C@@H](O)[C@@]4(O)C[C@@]3(SC)C(=O)N1C)[C@@H]2SC | > 30 µM | > 30 µM
2 | COc1ccc2c(c1OC)O[C@]13C(=O)N4O[C@H]5[C@H](O)C=C[C@@H](O)[C@@]5(O)C[C@@]4(SSS[C@H]21)C(=O)N3C | 0.3 µM | 1.2 µM
3 | COc1ccc2c(c1OC)O[C@]13C(=O)N4O[C@H]5[C@H](O)C=C[C@@H](Cl)[C@@]5(O)C[C@@]4(SS[C@H]21)C(=O)N3C | 0.5 µM | 0.1 µM
4 | COc1ccc2c(c1OC)O[C@]1(C(=O)N3O[C@H]4[C@H](O)C=C[C@@H](Cl)[C@@]4(O)C[C@@]3(SC)C(=O)N1C)[C@@H]2SC | > 30 µM | > 30 µM
5 | COc1ccc2c(c1OC)O[C@]13C(=O)N4O[C@H]5[C@H](O)C=C[C@@H](O)[C@@]5(O)C[C@@]4(SS[C@H]21)C(=O)N3C | 3.9 µM | 1.6 µM
6 | COc1cccc2c1O[C@]1(C(=O)N3O[C@H]4[C@H](O)C=C[C@@H](O)[C@@]4(O)C[C@@]3(SC)C(=O)N1C)[C@@H]2SC | > 30 µM | > 30 µM
7 | COc1cccc2c1C(=O)c1c(O)c3c(c(O)c1C2=O)C[C@@](O)(C(=O)CO)C[C@@H]3O[C@H]1C[C@H](N)[C@H](O)[C@H](C)O1 [DOXORUBICIN HYDROCHLORIDE] | 0.5 µM | 
